From PubChem BioAssay
Cneo AK release: Cryptococcus neoformans cell lysis inducers, primary screen, AK release luminescence, single concentration; hit rate 0.2% among 360,000; C. neoformans lysis, adenylate kinase release luminescence, 4 h; normalised: neutral wells 0, clomiphene wells 100; AID 651654, 2012; lysis activity, % at 15 µM;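 active means mean lysis activity across replicates of at least 80%, whatever share of replicates individually reach that level; inactive means mean lysis activity below 80%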
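Material – Cryptococcus neoformans yeast cells · Quantity – 5 × 10^6 yeast cells/mL · Buffer or medium – YPD medium · Compound – single dose · Timing – 4 h static compound exposure, 37 °C, read 1 h post-reagent · Signal – adenylate kinase release luminescence · Read-out basis – lysis from increased AK signal · Benchmarks – Clomiphene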
PglD inh: C. jejuni PglD acetyltransferase inhibitors, primary screen, biochemical, DTNB colorimetric, single point; inhibition, % at 12.5 µM; purified PglD enzyme, DTNB colorimetric CoA detection; hit rate 0.098% among 360,000; AID 602405, 2012; UDP-N-acetylbacillosamine N-acetyltransferase PglD (Campylobacter jejuni); in the data active means inhibition above about 16%, passing the limit was not always enough
Yeast superoxide: reduction of superoxide in aged yeast, primary screen, HTS; superoxide response (% of plate mean), % at 10 µM; S. cerevisiae aged cells, superoxide DHE fluorescence; active compounds read low; hit rate 0.18% among 330,000; AID 2690, 2010;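 active means superoxide response under a set limit, about three screen SD below normal, cut at about 65% in these data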;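 further: yeast aged for seven days with compound at 30 °C before DHE staining; 100% = average MFI of all compound-treated wells on the plate with controls excluded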
rRNA inh HTS: reduced GFP signal of wild-type E. coli, primary screen, bacterial rRNA inhibitor project, GFP/RFP fluorescence, OD600, single point. AID 720706, 2013. hit rate 1.6% among 350,000. E. coli WT GFP vs humanized-ribosome RFP mutants, 24 h; active compounds read low; DMSO median 0, no signal -100. GFP signal change (wild-type ribosome), % (test concentration not listed);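 active means significant combined selectivity score with lowered wild-type GFP, culture density cut under 30%, mutant RFP and density less affected; inactive means any of these conditions unmet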
Mot1-301 SUMO: yeast Mot1-301 growth rescue at high temperature, primary screen, SUMOylation pathway inhibitor project, S. cerevisiae, ATP luminescence, 38.5C | growth rescue, % at 18.8 µM | hit rate 1% among 320,000 | AID 2716, 2010 | S. cerevisiae Mot1-301 growth rescue; percent above DMSO median, 100 means doubled;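 active means every valid replicate shows activation above 250% relative to neutral control wells; inactive means the rest, any valid replicate at or below 250%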;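 further: OY570 slx delta 5 strain wells were the positive control but not used for scaling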
An asterisk follows results filed as active. This is a sample that favours compounds with a hit; in the whole collection about 2.2% have one here.

`O=C1c2ccccc2C(=O)N1Cc1cnc(N2CCN(c3ccccc3)CC2)s1` gave Yeast superoxide 91 and rRNA inh HTS -28*.
For O=C(COc1ccccc1F)NNC(=O)c1cccc(-n2cccc2)c1 the results were Cneo AK release -1, PglD inh -3, Yeast superoxide 119, rRNA inh HTS -44* and Mot1-301 SUMO -14.
Screening COc1ccc2c(c1)OC[C@H]1[C@H]2N2C(=O)c3cc(OC)ccc3NC(=O)[C@@]2(C)[C@H]1c1ccccc1 returned Cneo AK release -7, PglD inh -2, rRNA inh HTS 0 and Mot1-301 SUMO 356*.
Screening COCCCn1c(SCCc2ccccc2)nc2cc(OC)c(OC)cc2c1=N returned Cneo AK release 2, PglD inh -3, Yeast superoxide 117, rRNA inh HTS -41* and Mot1-301 SUMO 4.
For CC(=O)Nc1nn(CC(C)C)c2nc3ccc(C)cc3cc12 the results were Cneo AK release -1, PglD inh 6 and rRNA inh HTS 6.
Screening CN(C)/N=C/c1ccc(N2CCOCC2)cc1 returned Cneo AK release 1, PglD inh -2, Yeast superoxide 106, rRNA inh HTS -17* and Mot1-301 SUMO 22.
Screening C[C@H]1CN([C@@H](C)CO)C(=O)c2cc(NC(=O)CCN3CCOCC3)ccc2O[C@@H]1CN(C)Cc1ccc(C(=O)O)cc1 returned Cneo AK release 103*, PglD inh -1 and rRNA inh HTS 3.
For Cc1cccc(NCCC(=O)c2ccc(Br)cc2)c1 the results were Cneo AK release 29, PglD inh -3, Yeast superoxide 102, rRNA inh HTS 2 and Mot1-301 SUMO -2.
For COC(=O)C[C@@H]1C[C@@H]2c3cc(NS(=O)(=O)c4cccc(OC)c4)ccc3O[C@@H]2[C@@H](CO)O1 the results were Cneo AK release 6, PglD inh 1 and rRNA inh HTS -4.
CCCCCc1cc(=O)oc2c(C(CCN3CCCC(C)C3)c3ccc(OC)cc3)c(OC)cc(OC)c12 (stereo not given) was read as Cneo AK release 28, PglD inh 1, Yeast superoxide 98, rRNA inh HTS -37* and Mot1-301 SUMO 144.
C/C(=N\NC(=O)c1ccc(Cl)cc1)c1cccc(NC(=O)c2cccnc2)c1 was read as Cneo AK release -2, PglD inh 5, Yeast superoxide 115 and Mot1-301 SUMO 183.
Screening COC(=O)C1=NN(C(=O)c2ccc(Br)cc2)C(O)(C(C)(C)C)C1 (stereo not given) returned rRNA inh HTS -24*.
Cc1ccc2c(c1)=N/C(=N\c1[nH]c(O)c3ccccc13)N=2 was read as Cneo AK release 0, PglD inh 7 and rRNA inh HTS 32.
Screening CN(C)C(=O)[C@@H]1[C@@H](CO)[C@@H]2Cn3c(ccc(-c4ccncc4)c3=O)[C@@H]2N1Cc1ccccc1F returned Cneo AK release -2, PglD inh -2 and rRNA inh HTS -2.
Screening COc1ccccc1C(=O)NCCC(=O)N(C)CC(=O)Nc1ccc(C)cc1 returned Cneo AK release 10, PglD inh -3, Yeast superoxide 102, rRNA inh HTS -4 and Mot1-301 SUMO -6.
Screening CCS(=O)(=O)NCC[C@H]1CC[C@H](NS(=O)(=O)c2cccc(F)c2)[C@H](CO)O1 returned Cneo AK release 110*, PglD inh -1 and rRNA inh HTS -1.
For C[C@@H]1CN([C@H](C)CO)C(=O)c2cccc(NS(=O)(=O)c3ccccc3)c2O[C@H]1CN(C)C(=O)Nc1ccc(C(F)(F)F)cc1 the results were Cneo AK release 2, PglD inh 1 and rRNA inh HTS -8.
Screening CC1(C)Cc2ccccc2C(CSc2ccccc2C(=O)O)=N1 returned Cneo AK release -1, PglD inh 4, Yeast superoxide 88, rRNA inh HTS -25* and Mot1-301 SUMO 12.
`COc1ccc(C(=O)NC(=S)NC(C)c2ccccc2)cc1` (stereo not given) gave Cneo AK release 4, PglD inh 1, Yeast superoxide 98, rRNA inh HTS -32* and Mot1-301 SUMO 5.
For CCC(=O)Nc1ccc2c(c1)C(=O)N(C)C[C@@H](OC)[C@@H](C)CN[C@H](C)CO2 the results were Cneo AK release -4, PglD inh -5 and rRNA inh HTS 1.
Screening Oc1ccc(/C=N/Nc2ccnc3cc(Cl)ccc23)c(O)c1 returned Cneo AK release -5, PglD inh 3, Yeast superoxide 105, rRNA inh HTS -33* and Mot1-301 SUMO -21.
`O=C(c1c[nH]c2ccccc12)C(O)C(c1ccccc1)N1CCOCC1` (stereo not given) gave Cneo AK release -3, PglD inh -4, Yeast superoxide 82 and Mot1-301 SUMO 19.
For COc1ccc(-c2nc3ccccc3n2Cc2ccc(C)cc2)cc1 the results were Yeast superoxide 90 and Mot1-301 SUMO 0.
`Cc1ccccc1-c1cnc2c(c1)C(=O)N([C@@H](C)CO)C[C@@H](C)[C@@H](CN(C)C(=O)c1cccnc1)O2` gave Cneo AK release -3, PglD inh 0 and rRNA inh HTS -2.
CO[C@@H]1CN(C)C(=O)c2ccc(NC(=O)NC(C)C)cc2OC[C@@H](C)N(Cc2ccc(-c3ccccn3)cc2)C[C@@H]1C was read as Cneo AK release 1, PglD inh 0 and rRNA inh HTS -5.
`O=C(COC(=O)CCC1CCCC1)Nc1nc2c(F)c(F)c(F)cc2s1` gave Cneo AK release 91*, PglD inh -4, Yeast superoxide 96 and Mot1-301 SUMO 9.
For COc1ccccc1-c1nc(SCC(=O)Nc2ccccc2F)n[nH]1 the results were Cneo AK release 0, PglD inh 5, Yeast superoxide 100, rRNA inh HTS -27* and Mot1-301 SUMO -20.
`COc1ccccc1-c1ccc(/C=N/O)o1` gave Cneo AK release 2, PglD inh 0, Yeast superoxide 87, rRNA inh HTS -34* and Mot1-301 SUMO 82.
Screening FC(F)(F)c1ccc(NC(=S)NC2CCCCC2)cc1 returned Cneo AK release 37, PglD inh 4, Yeast superoxide 96, rRNA inh HTS -54* and Mot1-301 SUMO 0.
Cc1cc(Cl)ccc1OCCCC(=O)N1CCCc2ccccc21 was read as Cneo AK release 4, PglD inh 0, Yeast superoxide 93, rRNA inh HTS -30* and Mot1-301 SUMO -14.
For CCCNC(=O)N1C[C@@H](O)COC[C@@H]2O[C@@H](CC(=O)NCc3ccc(Cl)c(Cl)c3)CC[C@H]21 the results were Cneo AK release 1, PglD inh 3 and rRNA inh HTS 1.
